pIC50: −log10 of the molar value. Calls of active or inactive are those of the source. The rule behind the calls is not given here.
Tests used:
PC-3 [1] = experiment: Cell cycle arrest in human PC3 cells by accumulation at G1 phase at 100 uM after 72 hrs by FACS flow cytometry; type: functional
In short: (§1)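 LNCaP or PC 3 cells seeded in 6-well plates, synchronized 24 h in serum-free medium, treated 72 h with varying compound concentrations; trypsinized cells pooled with supernatants, pelleted, fixed in cold ethanol overnight at 4 °C, then 30 min in PBS with RNase and propidium iodide. FACScan flow cytometry quantified sub-G1 (sub-diploid), G1, S and G2-M fractions as percent of cells.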

PC-3 [2] = experiment: Cell cycle arrest in human PC3 cells by accumulation at G2M phase at 100 uM after 72 hrs by FACS flow cytometry; type: functional; in short: as §1
LNCaP [3] = experiment: Cell cycle arrest in human LNCaP cells by accumulation at G2M phase at 10 uM after 72 hrs by FACS flow cytometry; type: functional; in short: as §1
[4] = target: T1, Polyunsaturated fatty acid 5-lipoxygenase (Homo sapiens, UniProt P09917); experiment: Inhibition of 5LOX in human whole blood assessed as inhibition of calcium ionophore A 23187-stimulated 5HETE production by HPLC analysis; type: functional, tissue-based
T1 sequence (P09917 whole entry): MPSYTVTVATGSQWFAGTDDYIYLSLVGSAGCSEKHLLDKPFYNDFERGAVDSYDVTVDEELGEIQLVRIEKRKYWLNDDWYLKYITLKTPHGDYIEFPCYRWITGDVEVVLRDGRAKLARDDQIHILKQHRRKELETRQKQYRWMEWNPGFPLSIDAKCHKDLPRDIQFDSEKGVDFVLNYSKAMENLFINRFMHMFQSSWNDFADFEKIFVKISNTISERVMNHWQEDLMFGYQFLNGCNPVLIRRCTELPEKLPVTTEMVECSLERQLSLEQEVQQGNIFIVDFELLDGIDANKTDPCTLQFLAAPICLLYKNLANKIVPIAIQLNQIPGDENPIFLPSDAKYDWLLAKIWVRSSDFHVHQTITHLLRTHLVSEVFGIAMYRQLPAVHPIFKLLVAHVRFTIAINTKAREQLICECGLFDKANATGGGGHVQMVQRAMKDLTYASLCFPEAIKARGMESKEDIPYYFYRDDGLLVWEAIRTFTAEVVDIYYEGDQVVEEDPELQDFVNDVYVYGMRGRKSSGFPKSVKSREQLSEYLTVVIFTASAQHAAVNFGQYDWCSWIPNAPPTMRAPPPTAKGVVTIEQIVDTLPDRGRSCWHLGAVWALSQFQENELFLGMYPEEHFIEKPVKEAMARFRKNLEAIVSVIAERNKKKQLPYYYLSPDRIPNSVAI
In short: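 Heparinized human whole blood, 1 mL aliquots, preincubated 15 min at 37 °C with compound or DMSO vehicle; then stimulated with 40 μM A 23187 for 15 min at 37 °C. 5-HETE extracted into ethyl acetate, then HPLC on a C18 column, methanol/water/acetic acid 80:20:0.08, pH 6.0, UV at 234 nm. IC50 from n = 2.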

LNCaP [5] = experiment: Antiproliferative activity against androgen-sensitive human LNCaP cells after 72 hrs by MTT test; type: functional, cell-based
In short: (§2)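 Prostate carcinoma cells kept at 37 °C, 5% CO2 in RPMI 1640 with 10% fetal calf serum; seeded 1.8 × 10⁴ (PC 3) or 5.0 × 10⁴ (LNCaP) cells/well, grown 3 days, serum-starved 24 h for synchronization, then exposed 72 h to compounds in medium (<0.1% DMSO); growth read by colorimetric MTT. Mean of at least four independent determinations; single-dose lines at 100 μM.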

LNCaP [6] = experiment: Cell cycle arrest in human LNCaP cells by accumulation at subG1 phase at 100 uM after 72 hrs by FACS flow cytometry; type: functional; in short: as §1
LNCaP [7] = experiment: Cell cycle arrest in human LNCaP cells by accumulation at subG1 phase at 10 uM after 72 hrs by FACS flow cytometry; type: functional; in short: as §1
PC-3 [8] = experiment: Antiproliferative activity against androgen-independent human PC3 cells at 100 uM after 72 hrs by MTT test; type: functional; in short: as §2
LNCaP [9] = experiment: Cell cycle arrest in human LNCaP cells by accumulation at S phase at 100 uM after 72 hrs by FACS flow cytometry; type: functional; in short: as §1
PC-3 [10] = experiment: Cell cycle arrest in human PC3 cells by accumulation at subG1 phase at 100 uM after 72 hrs by FACS flow cytometry; type: functional; in short: as §1
LNCaP [11] = experiment: Cell cycle arrest in human LNCaP cells by accumulation at G1 phase at 10 uM after 72 hrs by FACS flow cytometry; type: functional; in short: as §1
LNCaP [12] = experiment: Cell cycle arrest in human LNCaP cells by accumulation at S phase at 10 uM after 72 hrs by FACS flow cytometry; type: functional; in short: as §1
PC-3 [13] = experiment: Cell cycle arrest in human PC3 cells by accumulation at S phase at 100 uM after 72 hrs by FACS flow cytometry; type: functional; in short: as §1
LNCaP [14] = experiment: Cell cycle arrest in human LNCaP cells by accumulation at G1 phase at 100 uM after 72 hrs by FACS flow cytometry; type: functional; in short: as §1
LNCaP [15] = experiment: Cell cycle arrest in human LNCaP cells by accumulation at G2M phase at 100 uM after 72 hrs by FACS flow cytometry; type: functional; in short: as §1
[16] = target: Prostaglandin G/H synthase 1 (Homo sapiens, UniProt P23219); experiment: Inhibition of COX1 expressed in CHO cells assessed as inhibition of arachidonic acid-stimulated PGE2 production by enzyme immunoassay; type: functional, cell-based
[17] = target: T2, Prostaglandin G/H synthase 2 (Homo sapiens, UniProt P35354); experiment: Inhibition of COX2 expressed in CHO cells assessed as inhibition of arachidonic acid-stimulated PGE2 production by enzyme immunoassay
T2 sequence (P35354 whole entry): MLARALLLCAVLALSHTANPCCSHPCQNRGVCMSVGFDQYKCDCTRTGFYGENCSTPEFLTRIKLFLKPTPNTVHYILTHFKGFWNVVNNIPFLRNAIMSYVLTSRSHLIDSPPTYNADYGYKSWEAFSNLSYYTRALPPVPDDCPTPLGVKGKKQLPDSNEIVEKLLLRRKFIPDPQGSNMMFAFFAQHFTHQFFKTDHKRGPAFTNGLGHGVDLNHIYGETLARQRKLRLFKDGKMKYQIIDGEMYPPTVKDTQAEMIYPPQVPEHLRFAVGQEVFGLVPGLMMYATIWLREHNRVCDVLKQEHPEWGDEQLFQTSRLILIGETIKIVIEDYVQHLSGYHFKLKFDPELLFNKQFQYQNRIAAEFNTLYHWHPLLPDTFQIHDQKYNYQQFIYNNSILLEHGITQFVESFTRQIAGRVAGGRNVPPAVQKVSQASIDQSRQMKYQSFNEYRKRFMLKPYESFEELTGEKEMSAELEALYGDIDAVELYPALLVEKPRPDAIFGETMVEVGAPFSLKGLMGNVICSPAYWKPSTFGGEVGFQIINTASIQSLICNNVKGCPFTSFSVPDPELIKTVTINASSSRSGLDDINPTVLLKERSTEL

PC-3 [18] = experiment: Antiproliferative activity against androgen-independent human PC3 cells after 72 hrs by MTT test; type: functional, cell-based; details: PC-3, 72 h; in short: as §2
PC-3 [19] = experiment: Cell cycle arrest in human PC3 cells by accumulation at G2M phase at 10 uM after 72 hrs by FACS flow cytometry; type: functional; in short: as §1
Homo sapiens = organism: Homo sapiens; experiment: Selectivity for COX2 over COX1
In short: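 Ratio of COX-1 to COX-2 IC50s, each taken from PGE2 production in CHO cells transfected with COX-1 or with COX-2. Cells were seeded and, 18 h later, given fresh Ham's F12 with 10% fetal calf serum with or without compound. After 10 min they were stimulated with arachidonic acid, then for 10 min with calcium ionophore A 23187. Intracellular PGE2 was read by enzyme immunoassay, n = 2.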

PC-3 [20] = experiment: Cell cycle arrest in human PC3 cells by accumulation at subG1 phase at 10 uM after 72 hrs by FACS flow cytometry; type: functional; in short: as §1
PC-3 [21] = experiment: Inhibition of MMP9 secretion in androgen-independent human PC3 cells; type: functional, cell-based
PC-3 [22] = experiment: Cell cycle arrest in human PC3 cells by accumulation at G1 phase at 10 uM after 72 hrs by FACS flow cytometry; type: functional; in short: as §1
PC-3 [23] = experiment: Cell cycle arrest in human PC3 cells by accumulation at S phase at 10 uM after 72 hrs by FACS flow cytometry; type: functional; in short: as §1

Prostaglandin G/H synthase 1, sequence (P23219 whole entry): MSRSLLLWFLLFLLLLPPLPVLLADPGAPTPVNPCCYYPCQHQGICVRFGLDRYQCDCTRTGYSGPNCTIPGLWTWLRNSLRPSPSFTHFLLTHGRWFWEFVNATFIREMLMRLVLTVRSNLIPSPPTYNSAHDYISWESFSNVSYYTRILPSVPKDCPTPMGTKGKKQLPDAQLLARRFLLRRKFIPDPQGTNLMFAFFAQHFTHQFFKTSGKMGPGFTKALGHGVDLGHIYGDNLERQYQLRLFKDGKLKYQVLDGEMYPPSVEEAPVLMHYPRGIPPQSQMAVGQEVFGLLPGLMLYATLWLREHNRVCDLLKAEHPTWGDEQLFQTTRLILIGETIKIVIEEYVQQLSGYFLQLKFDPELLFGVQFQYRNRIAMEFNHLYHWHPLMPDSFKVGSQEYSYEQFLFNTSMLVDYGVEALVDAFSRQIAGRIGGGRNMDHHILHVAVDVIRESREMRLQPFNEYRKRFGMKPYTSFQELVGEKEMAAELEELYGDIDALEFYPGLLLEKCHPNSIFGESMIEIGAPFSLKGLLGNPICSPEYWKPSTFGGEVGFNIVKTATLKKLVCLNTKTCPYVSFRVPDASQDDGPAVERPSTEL

COC1(c2cc(F)cc(OCc3cc(-c4ccccc4)n(-c4ccc(S(C)(=O)=O)cc4)n3)c2)CCOCC1
Activity (PC-3 [1]): 67.8%
Activity (PC-3 [2]): 25.9%
Activity (LNCaP [3]): 14.7%
pIC50 [4]: 6.52
pIC50 (LNCaP [5]): 4.08
Activity (LNCaP [6]): 3.9%
Activity (LNCaP [7]): 3.6%
Activity (PC-3 [8]): 45%
Activity (LNCaP [9]): 9.9%
Activity (PC-3 [10]): 1.2%
Activity (LNCaP [11]): 70.1%
Activity (LNCaP [12]): 11.2%
Activity (PC-3 [13]): 5.1%
Activity (LNCaP [14]): 74.2%
Activity (LNCaP [15]): 12%
pIC50 [16]: 4.58

COC1(c2cc(F)cc(OCc3cc(-c4ccccc4)n(-c4ccc(S(N)(=O)=O)cc4)n3)c2)CCOCC1
Activity (LNCaP [3]): 8.2%
pIC50 [17]: 7.00
pIC50 [4]: 6.13
pIC50 (PC-3 [18]): 4.34
Activity (PC-3 [19]): 19.5%
pIC50 (LNCaP [5]): 4.30
Selectivity ratio (Homo sapiens): 257
Activity (PC-3 [20]): 2.1%
Activity (LNCaP [7]): 10.8%
Activity (PC-3 [21]): Active
Activity (LNCaP [11]): 74.2%
Activity (LNCaP [12]): 6.9%
Activity (PC-3 [22]): 71.5%
Activity (PC-3 [23]): 6.6%
pIC50 [16]: 4.59

Source: ChEMBL document CHEMBL1149247, “New COX-2/5-LOX inhibitors: apoptosis-inducing agents potentially useful in prostate cancer chemotherapy” (J Med Chem, 2004)
